EP2 antag – EP2 receptor (human) inhibition | P43116 | C6 glioma cells expressing human EP2, cAMP TR-FRET; cells stimulated with saturating PGE2 | inhibition, % at 25 µM | 260,000 tested, 0.52% active | AID 1422;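 active = percent inhibition above 40 after rounding to a whole number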;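 also: rat C6 glioma host cells with rolipram phosphodiesterase inhibitor present; the protocol text gives 20 µM as final concentration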
Target sequence (P43116 whole entry, looked up): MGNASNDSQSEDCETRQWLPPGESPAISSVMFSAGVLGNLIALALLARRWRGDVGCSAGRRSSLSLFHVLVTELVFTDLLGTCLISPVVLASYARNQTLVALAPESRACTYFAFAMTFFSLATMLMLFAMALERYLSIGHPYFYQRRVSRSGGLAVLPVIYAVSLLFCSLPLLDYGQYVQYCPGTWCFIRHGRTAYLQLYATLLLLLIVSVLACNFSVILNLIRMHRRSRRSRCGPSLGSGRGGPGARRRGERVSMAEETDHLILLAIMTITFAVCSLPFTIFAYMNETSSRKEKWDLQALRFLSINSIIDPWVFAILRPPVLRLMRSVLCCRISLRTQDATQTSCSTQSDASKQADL
HMGR II inh – blocks class II HMG-CoA reductase of Enterococcus faecalis. purified E. faecalis HMGR, NADPH absorbance 340 nm kinetic. inhibition, % at 10 µM. 190,000 tested, 0.41% active;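 active = inhibition above a set limit, the median over all tested compounds plus 3 SD, cut at about 9.5% in these data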;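 also: enzyme runs in reverse so mevalonate oxidation gives rising NADPH absorbance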
bCat nuc transl – modulators of beta-catenin nuclear translocation; 190,000 tested, 0.3% active; nuclear translocation activity, % at 5 µM; HeLa beta-catenin nuclear translocation, immunofluorescence imaging;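 active = nuclear translocation activity above 50% at 5 µM, with a well cell count of 50 or more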;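 also: per-cell ratio of nuclear to cytoplasmic median beta-catenin stain intensity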
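Technique: fluorescence imaging of beta-catenin antibody stain plus DAPI / Material: human HeLa cell line / Incubation: compound treatment 24 h, 37°C, 5% CO2 / Read-out basis: % activation of per-cell nuclear versus cytoplasmic median beta-catenin signal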
EP2 modulator – modulates human prostaglandin E2 receptor EP2 signaling; P43116; EP2-expressing cells, cAMP HTRF FRET, PGE2 co-stimulation; induction, % at 25 µM; 260,000 tested, 0.83% active; AID 940;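 active = compounds whose cAMP rise, as percent of the full-agonist control response, exceeds 60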;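 also: rat C6 glioma line stably carrying human EP2 under a CMV promoter; the protocol text gives 20 µM as final concentration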
MT stabilize HCS – microtubule stabilizers in HeLa cells. HeLa tubulin immunostaining HCS, 24 h; share of cells brighter than vehicle mean+2SD. % tubulin-high responders, % at 10 µM. 200,000 tested, 0.83% active;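 active = plate Z-score above 3 for both tubulin-high and condensed-nucleus cell shares, with cell loss under 80%, at 10 µM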;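 also: anti alpha tubulin signal scored within the nucleus-defined area of each cell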
TbHK1 inh – T. brucei hexokinase 1 inhibition; recombinant TbHK1, G6PDH-coupled NADH A340; inhibition, % at 10 µM; 220,000 tested, 0.11% active;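 active = inhibition of 50% or more in the single-dose primary screen; inactive = inhibition below 50%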
G6PDH ctr – counter-screen for TbHK1 inhibitors: Leuconostoc G6PDH inhibition | shares compounds with TbHK1 inh | 210 tested, 7% active | inhibition, % at 10 µM | purified G6PDH, NADH absorbance, 1 h;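 active = at least 50% inhibition in the glucose-6-phosphate dehydrogenase coupled counterscreen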
TbHK1 confirm – confirmation of Trypanosoma brucei hexokinase 1 inhibitors | shares compounds with TbHK1 inh | inhibition, % at 10 µM | recombinant TbHK1, G6PDH-coupled NADH A340 absorbance | 210 tested, 10% active;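 active = inhibition of at least 50% in both of the two screening runs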
Of the large screens only hits and unclear results are named; the others gave an inactive call (follow-up assays come after a bar, where shown). Hits are enriched below; roughly 2.4% of the tested compounds scored in any of these assays.

O=C(OCCN1C(=O)c2ccccc2C1=O)c1cnccn1	TbHK1 inh 51 | G6PDH ctr inactive | TbHK1 confirm inactive
O=c1c2ccccc2sn1-c1ccccc1	EP2 antag 118, TbHK1 inh 81 | G6PDH ctr inactive | TbHK1 confirm 84
NS(=O)(=O)c1ccc(N/N=C/c2ccc(O)c(O)c2O)c([N+](=O)[O-])c1	TbHK1 inh 67 (no result: HMGR II inh, MT stabilize HCS) | G6PDH ctr inactive | TbHK1 confirm inactive
O=C(/C=C/c1cc[n+](CC(=O)c2ccc3cccc4c3c2CC4)cc1)c1ccc2cccc3c2c1CC3	TbHK1 inh 75 (no result: HMGR II inh, MT stabilize HCS) | G6PDH ctr 100 | TbHK1 confirm inactive
NC(=O)SC/C(=N\S(=O)(=O)c1ccccc1)Nc1ccccc1	TbHK1 inh 58 | G6PDH ctr inactive | TbHK1 confirm inactive
COC(=O)NCCOC(=O)N(O)c1ccc(Br)cc1	TbHK1 inh 57 | G6PDH ctr inactive | TbHK1 confirm inactive
CN1C(=O)C(Cl)(Cl)C(=O)c2ccccc21	TbHK1 inh 75 | G6PDH ctr inactive | TbHK1 confirm inactive
COc1ccc(NC(=O)c2oc3ccccc3c2C)cc1	none (no result: HMGR II inh, bCat nuc transl, MT stabilize HCS, TbHK1 inh)
CCCC(=O)NC(c1cccs1)c1cc([N+](=O)[O-])c2cccnc2c1O (stereo not given)	none (no result: bCat nuc transl)
CCCCn1c(NC(=S)Nc2ccccc2)nc2ccccc21	TbHK1 inh 62 | G6PDH ctr inactive | TbHK1 confirm inactive
CCN(CC)S(=O)(=O)c1ccc(C(=O)NCc2n[nH]c(=S)n2Cc2ccccc2)cc1	TbHK1 inh 61 | G6PDH ctr inactive | TbHK1 confirm inactive
CCn1c(=O)n(CC(=O)NC2CCCC2)c2cccnc21	none (no result: HMGR II inh, bCat nuc transl, MT stabilize HCS, TbHK1 inh)
Cc1nn2c(-c3cccc(NC(=O)CN4CCOCC4)c3)nnc2c2ccccc12	none (no result: HMGR II inh, bCat nuc transl, EP2 modulator)
Cc1nccn1CCC(=O)N1CCCC(n2nc(-c3cccs3)ccc2=O)C1 (stereo not given)	none (no result: EP2 antag, HMGR II inh, bCat nuc transl, MT stabilize HCS, TbHK1 inh)
O=S1(=O)N=C(N2CCOCC2)c2ccccc21	TbHK1 inh 57 | G6PDH ctr inactive | TbHK1 confirm inactive
Cc1ccc(C(=O)O)cc1NC(=S)NC(=O)Cc1ccccc1	none
CCN(CC)S(=O)(=O)c1ccc(C(=O)NC2=C(C(=O)OC)SCC2)cc1	TbHK1 inh 55 | G6PDH ctr inactive | TbHK1 confirm inactive
O=C(Nc1ccc2oc(-c3cccnc3)nc2c1)c1ccco1	none
COCCNC(=O)c1cn(C[C@H]2CCCN(C(=O)c3ccccn3)C2)nn1	none (no result: EP2 antag, HMGR II inh, bCat nuc transl, MT stabilize HCS, TbHK1 inh)
c1cnc(N2CCN(c3ncnc4c3oc3ccccc34)CC2)nc1	none (no result: EP2 antag, HMGR II inh, EP2 modulator, MT stabilize HCS, TbHK1 inh)
O=C(COc1ccc(Br)cc1)NNC(=S)NC(=O)c1ccccc1[N+](=O)[O-]	TbHK1 inh 61 | G6PDH ctr inactive | TbHK1 confirm inactive
CCc1ccccc1NC(=O)C1CCCN(c2ncccn2)C1 (stereo not given)	none (no result: HMGR II inh, bCat nuc transl, MT stabilize HCS, TbHK1 inh)
O=c1c2ccccc2sn1-c1nccs1	TbHK1 inh 72 | G6PDH ctr inactive | TbHK1 confirm 74
CCOC(=O)N1CCN(c2ccc(S(=O)(=O)N(Cc3ccccc3)Cc3ccccc3)cn2)CC1	TbHK1 inh 58 | G6PDH ctr inactive | TbHK1 confirm inactive
CC1=CC(C)(C)N(S(=O)(=O)c2ccc(C)cc2)c2ccc(C)cc21	none (no result: bCat nuc transl)
Cc1ccc(C2=CC(c3ccc(C)cc3)n3ncnc3N2)cc1 (stereo not given)	none (no result: HMGR II inh, bCat nuc transl, EP2 modulator, MT stabilize HCS, TbHK1 inh)
COc1cccc(/C=C/C(=O)c2cccc([N+](=O)[O-])c2)c1	none
CCN(CC)S(=O)(=O)c1ccc(C(=O)Nc2ncn(Cc3ccccc3)n2)cc1	TbHK1 inh 64 | G6PDH ctr inactive | TbHK1 confirm inactive
CCSc1ccccc1C(=O)N1CCCC1	none
Cc1cccc(C)c1NC(=O)CSc1nnc(-c2ccoc2C)n1C	TbHK1 inh 67 | G6PDH ctr inactive | TbHK1 confirm inactive
Cc1ccc(-c2nnc3c4ccccc4c(C)nn23)cc1NC(=O)CN1CCOCC1	TbHK1 inh 51 | G6PDH ctr inactive | TbHK1 confirm inactive
COC(=O)C1=C(NC(=O)c2ccc(C)c(C)c2)CCS1	TbHK1 inh 57 | G6PDH ctr inactive | TbHK1 confirm inactive

Source: PubChem BioAssay
